Source: ChEMBL document CHEMBL1137337, “Design, synthesis, and biological evaluation of new cyclic melanotropin peptide analogues selective for the human melanocortin-4 receptor” (J Med Chem, 2006)
pEC50, pIC50: −log10 of the molar value. Active and inactive are the calls of the source. The calls are words filed in the database; no cut-off is given here.

Legend:
Melanocortin receptor 5 [1] = target: T1, Melanocortin receptor 5 (Homo sapiens, UniProt P33032); experiment: Activity at hMC5R transfected in HEK293 cells assessed as intracellular cAMP accumulation relative to MT2; format: functional, cell-based
T1 sequence (P33032 whole entry): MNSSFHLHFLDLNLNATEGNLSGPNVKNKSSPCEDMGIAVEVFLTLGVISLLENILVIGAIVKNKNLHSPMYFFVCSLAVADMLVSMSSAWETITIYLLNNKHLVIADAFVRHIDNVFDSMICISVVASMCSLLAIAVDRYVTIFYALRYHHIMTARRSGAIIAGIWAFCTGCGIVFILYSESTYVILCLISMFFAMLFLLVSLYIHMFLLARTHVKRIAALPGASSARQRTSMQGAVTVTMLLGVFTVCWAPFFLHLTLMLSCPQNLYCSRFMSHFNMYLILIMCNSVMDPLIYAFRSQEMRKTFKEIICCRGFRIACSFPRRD

[2] = target: T2, Melanocyte-stimulating hormone receptor (Homo sapiens, UniProt Q01726); experiment: Displacement of [125I]NDP-alphaMSH from human MC1 receptor expressed in HEK293 cells relative to MT2; format: cell-based
Method in brief: (§1)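 Binding efficiency was measured in the whole-cell [¹²⁵I]NDP-α-MSH competition assay on receptor-transfected HEK293 cells (30 min, 37 °C). It is expressed as the peptide's maximal percentage specific binding relative to MTII agonist binding, with peptides tested at 10⁻¹⁰ to 10⁻⁵ M.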
Target sequence in this assay (Q01726 whole entry, looked up): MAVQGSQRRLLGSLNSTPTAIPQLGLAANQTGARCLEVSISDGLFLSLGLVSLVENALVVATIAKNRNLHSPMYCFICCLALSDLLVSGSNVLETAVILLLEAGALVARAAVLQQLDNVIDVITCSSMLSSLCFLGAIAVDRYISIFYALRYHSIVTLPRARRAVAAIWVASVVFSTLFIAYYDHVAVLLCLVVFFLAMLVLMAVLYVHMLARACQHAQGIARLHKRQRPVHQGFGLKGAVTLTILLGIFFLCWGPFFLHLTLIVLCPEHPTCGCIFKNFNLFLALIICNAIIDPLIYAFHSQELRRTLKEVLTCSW

Melanocortin receptor 4 [3] = target: T3, Melanocortin receptor 4 (Homo sapiens, UniProt P32245); experiment: Activity at hMC4R transfected in HEK293 cells assessed as intracellular cAMP accumulation relative to MT2; format: functional, cell-based; parameters: concentration or dose not given beside the values
T3 sequence (P32245 whole entry): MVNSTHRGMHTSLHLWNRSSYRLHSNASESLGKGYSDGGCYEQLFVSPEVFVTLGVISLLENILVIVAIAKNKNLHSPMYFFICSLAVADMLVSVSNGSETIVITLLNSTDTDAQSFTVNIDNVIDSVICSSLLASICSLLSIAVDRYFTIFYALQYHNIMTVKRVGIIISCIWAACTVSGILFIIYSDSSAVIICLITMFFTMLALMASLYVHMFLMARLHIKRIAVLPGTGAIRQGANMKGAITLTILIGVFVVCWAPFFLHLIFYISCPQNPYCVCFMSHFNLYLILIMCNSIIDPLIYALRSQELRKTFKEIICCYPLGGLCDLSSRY

Melanocortin receptor 3 [4] = target: T4, Melanocortin receptor 3 (Homo sapiens, UniProt P41968); experiment: Activity at hMC3R transfected in HEK293 cells assessed as intracellular cAMP accumulation relative to MT2; format: functional, cell-based; parameters: concentration or dose not given beside the values
T4 sequence (P41968 whole entry): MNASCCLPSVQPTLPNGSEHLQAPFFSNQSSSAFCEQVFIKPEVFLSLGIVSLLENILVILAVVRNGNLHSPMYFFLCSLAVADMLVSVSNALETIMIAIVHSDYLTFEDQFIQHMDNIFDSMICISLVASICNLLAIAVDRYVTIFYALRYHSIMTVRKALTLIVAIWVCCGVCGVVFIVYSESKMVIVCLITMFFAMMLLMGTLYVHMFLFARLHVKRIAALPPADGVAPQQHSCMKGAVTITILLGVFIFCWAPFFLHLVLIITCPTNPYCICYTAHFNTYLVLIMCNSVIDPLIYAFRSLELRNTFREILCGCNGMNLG

Melanocortin receptor 5 [5] = target: T1, Melanocortin receptor 5; experiment: Displacement of [125I]NDP-alphaMSH from human MC5 receptor expressed in HEK293 cells; format: cell-based
Method in brief: (§2)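 Whole-cell competition used transfected HEK293 cells seeded 48 h ahead at 100 000 cells/well. Binding buffer was MEM with 25 mM HEPES pH 7.4, 0.2% BSA, 1 mM 1,10-phenanthroline, leupeptin and bacitracin. Radioactivity was gamma-counted, and IC50 was obtained by nonlinear least-squares fit.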

Melanocortin receptor 5 [6] = target: T1, Melanocortin receptor 5; experiment: Displacement of [125I]NDP-alphaMSH from human MC5 receptor expressed in HEK293 cells relative to MT2; format: cell-based; method in brief: as §1
Melanocortin receptor 4 [7] = target: T3, Melanocortin receptor 4; experiment: Displacement of [125I]NDP-alphaMSH from human MC4 receptor expressed in HEK293 cells relative to MT2; format: cell-based; method in brief: as §1
Melanocortin receptor 3 [8] = target: T4, Melanocortin receptor 3; experiment: Activity at hMC3R transfected in HEK293 cells assessed as intracellular cAMP accumulation; format: functional, cell-based
Method in brief: (§3)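 HEK293 cells stably carrying the human MC receptor were seeded 48 h ahead at 50 000 cells/well. They were preincubated 1 min at 37 °C in EBSS with IBMX, then exposed to peptide at 10⁻¹⁰ to 10⁻⁵ M for 3 min at 37 °C. Ice-cold Tris/EDTA stopped the reaction, and lysates were boiled 15 min. Total cAMP was measured by competitive binding kit, and EC50 was obtained by nonlinear least-squares fit.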

Melanocortin receptor 5 [9] = target: T1, Melanocortin receptor 5; experiment: Activity at hMC5R transfected in HEK293 cells assessed as intracellular cAMP accumulation; format: functional, cell-based; method in brief: as §3
Melanocortin receptor 3 [10] = target: T4, Melanocortin receptor 3; experiment: Displacement of [125I]NDP-alphaMSH from human MC3 receptor expressed in HEK293 cells relative to MT2; format: cell-based; method in brief: as §1
[11] = target: T2, Melanocyte-stimulating hormone receptor; experiment: Activity at hMC1R transfected in HEK293 cells assessed as intracellular cAMP accumulation relative to MT2; format: functional, cell-based; parameters: concentration or dose not given beside the values
Target sequence in this assay (Q01726 whole entry, looked up): as the sequence (Q01726 whole entry, looked up) above

Melanocortin receptor 4 [12] = target: T3, Melanocortin receptor 4; experiment: Activity at hMC4R transfected in HEK293 cells assessed as intracellular cAMP accumulation; format: functional, cell-based; method in brief: as §3
Melanocortin receptor 4 [13] = target: T3, Melanocortin receptor 4; experiment: Displacement of [125I]NDP-alphaMSH from human MC4 receptor expressed in HEK293 cells; format: cell-based; method in brief: as §2
Melanocortin receptor 3 [14] = target: T4, Melanocortin receptor 3; experiment: Displacement of [125I]NDP-alphaMSH from human MC3 receptor expressed in HEK293 cells; format: cell-based; method in brief: as §2
[15] = target: T2, Melanocyte-stimulating hormone receptor; experiment: Displacement of [125I]NDP-alphaMSH from human MC1 receptor expressed in HEK293 cells; format: cell-based; method in brief: as §2

Compound	Activity (Melanocortin receptor 5 [1]) [%]	Activity [2] [%]	Activity (Melanocortin receptor 4 [3]) [%]	Activity (Melanocortin receptor 3 [4]) [%]	Activity (Melanocortin receptor 5 [5])	Activity (Melanocortin receptor 5 [6]) [%]	Activity (Melanocortin receptor 4 [7]) [%]	Activity (Melanocortin receptor 3 [8])	Activity (Melanocortin receptor 5 [9])	Activity (Melanocortin receptor 3 [10]) [%]	Activity [11] [%]	pEC50 (Melanocortin receptor 4 [12])	pIC50 (Melanocortin receptor 4 [13])	pIC50 (Melanocortin receptor 3 [14])	pIC50 [15]	Activity (Melanocortin receptor 4 [12])	Activity (Melanocortin receptor 3 [14])	Activity [15]	Activity (Melanocortin receptor 4 [13])	pIC50 (Melanocortin receptor 5 [5])
CC(=O)N[C@H]1CCC(=O)NCC[C@@H](C(=O)N[C@@H](Cc2c[nH]c3ccccc23)C(N)=O)N(CCCCN=C(N)N)C(=O)[C@@H](Cc2ccccc2)NC(=O)[C@H](Cc2cnc[nH]2)NC1=O														< 6.00	< 6.00					
CC(=O)N[C@H]1CSSC[C@@H](C(=O)N[C@@H](Cc2c[nH]c3ccccc23)C(N)=O)N(CCCCN=C(N)N)C(=O)[C@@H](Cc2ccccc2)NC(=O)[C@H](Cc2cnc[nH]2)NC1=O													8.74							
CC(=O)N[C@H]1CSSC[C@H](C(=O)N[C@@H](Cc2c[nH]c3ccccc23)C(N)=O)N(CCCCN=C(N)N)C(=O)[C@@H](Cc2ccccc2)NC(=O)[C@H](Cc2c[nH]cn2)NC1=O	0	< 10	0	0	inactive	0	0	inactive	inactive	0	0				6.00	inactive	inactive		inactive	
CC(=O)N[C@H]1CCC(=O)NCCC[C@@H](C(=O)N[C@@H](Cc2c[nH]c3ccccc23)C(N)=O)N(CCCCN=C(N)N)C(=O)[C@@H](Cc2ccccc2)NC(=O)[C@H](Cc2c[nH]cn2)NC1=O	0	< 10	< 10	0	inactive	0	50	inactive	inactive	50	0	< 6.00	7.00	< 6.00	6.12					
CC(=O)N[C@H]1CSSC[C@@H](C(=O)N(CCCCN=C(N)N)C(Cc2c[nH]c3ccccc23)C(N)=O)NC(=O)[C@@H](Cc2ccc3ccccc3c2)NC(=O)[C@H](Cc2c[nH]cn2)NC1=O (stereo in doubt)	0	< 10	0	0		< 10	0	inactive	inactive	0	0				< 6.00	inactive	inactive		inactive	6.68
CC(=O)N[C@H]1CCC(=O)NCCC[C@@H](C(=O)N[C@@H](Cc2c[nH]c3ccccc23)C(N)=O)N(CCCCN=C(N)N)C(=O)[C@@H](Cc2ccc3ccccc3c2)NC(=O)[C@H](Cc2c[nH]cn2)NC1=O	0	< 10	0	0	inactive	0	0	inactive	inactive	50	0			< 6.00	< 5.00	inactive			inactive	
CC(=O)N[C@H]1CSSC[C@@H](C(=O)N[C@@H](Cc2c[nH]c3ccccc23)C(N)=O)N(CCCCN=C(N)N)C(=O)[C@@H](Cc2ccccc2)NC(=O)[C@H](Cc2c[nH]cn2)NC1=O	0	0	0	0	inactive	0	50	inactive	inactive	0	0					inactive	inactive	inactive		
CC(=O)N[C@H]1CCC(=O)NCCC(C(=O)N[C@@H](Cc2c[nH]c3ccccc23)C(N)=O)N(CCCCN=C(N)N)C(=O)[C@@H](Cc2ccccc2)NC(=O)[C@H](Cc2c[nH]cn2)NC1=O (stereo not given in full)	0	< 10	0	0	inactive	0	0	inactive	inactive	50	0					inactive			inactive	

Continued, in another order:

Activity (Melanocortin receptor 5 [1]) [%]	Activity [2] [%]	Activity (Melanocortin receptor 4 [3]) [%]	Activity (Melanocortin receptor 3 [4]) [%]	Activity (Melanocortin receptor 5 [5])	Activity (Melanocortin receptor 5 [6]) [%]	Activity (Melanocortin receptor 4 [7]) [%]	Activity (Melanocortin receptor 3 [8])	Activity (Melanocortin receptor 5 [9])	Activity (Melanocortin receptor 3 [10]) [%]	Activity [11] [%]	pEC50 (Melanocortin receptor 4 [12])	pIC50 (Melanocortin receptor 4 [13])	pIC50 (Melanocortin receptor 3 [14])	pIC50 [15]	Activity (Melanocortin receptor 4 [12])	Activity (Melanocortin receptor 3 [14])	Activity [15]	Compound	Activity (Melanocortin receptor 4 [13])	pIC50 (Melanocortin receptor 5 [5])
0	< 10	18	0	inactive	0	50	inactive	inactive	50	0								CC(=O)N[C@H]1CSSC[C@@H](C(=O)N(CCCCN=C(N)N)[C@@H](Cc2c[nH]c3ccccc23)C(N)=O)NC(=O)[C@@H](Cc2ccccc2)NC(=O)[C@H](Cc2c[nH]cn2)NC1=O		
											< 6.00	9.15	< 6.00					CC(=O)N[C@H]1CSSC[C@@H](C(=O)N(CCCCN=C(N)N)[C@H](Cc2c[nH]c3ccccc23)C(N)=O)NC(=O)[C@@H](Cc2ccccc2)NC(=O)[C@H](Cc2cnc[nH]2)NC1=O		
											< 6.00	8.39	< 6.00	< 6.00				CC(=O)N[C@H]1CSSC[C@@H](C(=O)N(CCCCN=C(N)N)[C@@H](Cc2c[nH]c3ccccc23)C(N)=O)NC(=O)[C@@H](Cc2ccccc2)NC(=O)[C@H](Cc2cnc[nH]2)NC1=O		
0	0	19	0	inactive	0	50	inactive	inactive	< 10	0							inactive	CC(=O)N[C@H]1CSSC[C@@H](C(=O)N(CCCCN=C(N)N)[C@H](Cc2c[nH]c3ccccc23)C(N)=O)NC(=O)[C@@H](Cc2ccccc2)NC(=O)[C@H](Cc2c[nH]cn2)NC1=O		
